{"source": "paper PMC7614804", "about": "(Journal of medicinal chemistry, 2022)", "key": {"[1]": {"target": "T1, Pa MurB (Pseudomonas aeruginosa, UniProt Q9HZM7)", "T1 sequence (Q9HZM7 1-339)": "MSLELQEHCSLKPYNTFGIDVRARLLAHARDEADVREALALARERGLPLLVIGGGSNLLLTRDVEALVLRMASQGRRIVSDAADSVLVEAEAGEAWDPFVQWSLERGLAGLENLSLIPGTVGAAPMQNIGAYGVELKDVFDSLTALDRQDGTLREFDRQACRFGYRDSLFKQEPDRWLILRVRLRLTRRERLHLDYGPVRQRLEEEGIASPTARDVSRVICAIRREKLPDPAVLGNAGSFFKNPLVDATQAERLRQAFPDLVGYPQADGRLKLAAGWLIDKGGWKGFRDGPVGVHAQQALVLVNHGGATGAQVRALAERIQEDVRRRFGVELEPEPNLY", "assay": "Surface plasmon resonance", "assay_type": "binding", "in_short": "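Pa MurB amine-coupled to a CM5 chip. Running buffer: 10 mM NaPO4 pH 7, 150 mM NaCl, 2% DMSO, 25 °C. Each test compound at 1 mM in running buffer was injected for 30 s at […], with 320 s dissociation. Each was run twice, in reverse orders, with solvent correction. Response units were compared visually with those of the initial pyrazole fragment hit.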"}, "[2]": {"target": "T1, Pa MurB", "assay": "Isothermal titration calorimetry", "assay_type": "binding", "in_short": "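ITC at 25 °C. Pa MurB was dialysed overnight at 4 °C into 25 mM Tris-HCl pH 8.0, 150 mM NaCl; cell and syringe solutions were in the same buffer with 5% DMSO final. Usually 50 μM MurB with 3.0 mM fragment; some runs used 1.0 or 0.5 mM ligand or 200 μM MurB. A 0.4 μL first injection was discarded, then 28 × 1.5 μL every 120 s. One-site fit; LE = −(RTlnKd)/heavy atoms, in kcal/mol per heavy atom.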"}, "[3]": {"conditions": "Table 3, RU of fragment at 1 mM compared with RU of fragment 4, n = 2"}, "[4]": {"conditions": "Table 3, LE = –(RTlnKd)/(number of heavy atoms)"}, "[5]": {"conditions": "Table 4, RU of fragment at 1 mM compared with RU of fragment 4, n = 2"}, "[6]": {"conditions": "Table 4, LE = −(RTlnKd)/(number of heavy atoms)"}, "[7]": {"conditions": "Kd(μM) ITC, Table 4, 50 μM MurB, 3.0 mM fragment, fragment 41: 200 μM MurB"}, "[8]": {"conditions": "Table 5, RU of compound at 1.0 mM compared with RU of fragment 4, n = 2"}, "[9]": {"conditions": "Table 5, LE = −(RTlnKd)/(number of heavy atoms)"}, "[10]": {"conditions": "Table 6, RU of fragment at 1.0 mM compared with RU of fragment 4, n = 2"}, "[11]": {"conditions": "Table 6, LE = −(RTlnKd)/(number of heavy atoms)"}}}
{"smiles": "Cc1c(C(=O)O)nnn1-c1ccccc1", "note": "[Fragment 19]", "values": [{"measurement": "SPR RU>RUf4 1.0 mM", "setting": "[1]; [3]", "value": "no"}, {"measurement": "Kd", "setting": "[2]; Kd(μM) ITC, Table 3, 50 μM MurB, 3.0 mM fragment", "value": "877 ± 154", "unit": "µM"}, {"measurement": "LE", "setting": "[2]; [4]", "value": 0.28, "unit": "kcal/mol per heavy atom"}]}
{"smiles": "Cc1cc(C(=O)O)c(C)n1-c1ccccc1", "note": "[Fragment 20]", "values": [{"measurement": "SPR RU>RUf4 1.0 mM", "setting": "[1]; [3]", "value": "yes"}, {"measurement": "LE", "setting": "[2]; [4]", "value": 0.34, "unit": "kcal/mol per heavy atom"}]}
{"smiles": "Cc1nc(C(=O)O)c(C)n1-c1ccccc1", "note": "[Fragment 21]", "values": [{"measurement": "SPR RU>RUf4 1.0 mM", "setting": "[1]; [3]", "value": "no"}]}
{"smiles": "Cc1cc(C(=O)O)c(C(F)(F)F)n1-c1ccccc1", "note": "[Fragment 22]", "values": [{"measurement": "SPR RU>RUf4 1.0 mM", "setting": "[1]; [3]", "value": "yes"}, {"measurement": "LE", "setting": "[2]; [4]", "value": 0.28, "unit": "kcal/mol per heavy atom"}]}
{"smiles": "Cc1c(C(=O)O)cc(CCO)n1-c1ccccc1", "note": "[Fragment 23]", "values": [{"measurement": "Kd", "setting": "[2]; Kd (ITC)", "value": "208 ± 15", "unit": "µM"}, {"measurement": "LE", "setting": "[2]; [4]", "value": 0.28, "unit": "kcal/mol per heavy atom"}]}
{"smiles": "O=C(O)c1cnn(-c2ccccc2Cl)c1C(F)(F)F", "note": "[Fragment 30]", "values": [{"measurement": "SPR RU>RUf4 1.0 mM", "setting": "[1]; [5]", "value": "yes"}, {"measurement": "LE", "setting": "[2]; [6]", "value": 0.27, "unit": "kcal/mol per heavy atom"}]}
{"smiles": "O=C(O)c1cnn(-c2ccccc2Br)c1C(F)(F)F", "note": "[Fragment 31]", "values": [{"measurement": "SPR RU>RUf4 1.0 mM", "setting": "[1]; [5]", "value": "yes"}, {"measurement": "LE", "setting": "[2]; [6]", "value": 0.29, "unit": "kcal/mol per heavy atom"}]}
{"smiles": "Cc1ccccc1-n1ncc(C(=O)O)c1C(F)(F)F", "note": "[Fragment 32]", "values": [{"measurement": "SPR RU>RUf4 1.0 mM", "setting": "[1]; [5]", "value": "yes"}, {"measurement": "LE", "setting": "[2]; [6]", "value": 0.31, "unit": "kcal/mol per heavy atom"}]}
{"smiles": "COc1ccc(-n2ncc(C(=O)O)c2C(F)(F)F)cc1", "note": "[Fragment 35]", "values": [{"measurement": "SPR RU>RUf4 1.0 mM", "setting": "[1]; [5]", "value": "no"}]}
{"smiles": "Cc1cc([N+](=O)[O-])ccc1-n1ncc(C(=O)O)c1C(F)(F)F", "note": "[Fragment 36]", "values": [{"measurement": "SPR RU>RUf4 1.0 mM", "setting": "[1]; [5]", "value": "yes"}, {"measurement": "Kd", "setting": "[2]; [7]", "value": "208 ± 28", "unit": "µM"}, {"measurement": "LE", "setting": "[2]; [6]", "value": 0.23, "unit": "kcal/mol per heavy atom"}]}
{"smiles": "Cc1cccc(-n2ncc(C(=O)O)c2C(F)(F)F)c1C", "note": "[Fragment 38]", "values": [{"measurement": "SPR RU>RUf4 1.0 mM", "setting": "[1]; [5]", "value": "yes"}, {"measurement": "Kd", "setting": "[2]; [7]", "value": "99 ± 7.2", "unit": "µM"}, {"measurement": "LE", "setting": "[2]; [6]", "value": 0.27, "unit": "kcal/mol per heavy atom"}]}
{"smiles": "Cc1ccc(-n2ncc(C(=O)O)c2C(F)(F)F)c(C)c1", "note": "[Fragment 39]", "values": [{"measurement": "SPR RU>RUf4 1.0 mM", "setting": "[1]; [5]", "value": "yes"}, {"measurement": "Kd", "setting": "[2]; [7]", "value": "85.5 ± 8", "unit": "µM"}, {"measurement": "LE", "setting": "[2]; [6]", "value": 0.28, "unit": "kcal/mol per heavy atom"}]}
{"smiles": "Cc1ccc(C)c(-n2ncc(C(=O)O)c2C(F)(F)F)c1", "note": "[Fragment 40]", "values": [{"measurement": "SPR RU>RUf4 1.0 mM", "setting": "[1]; [5]", "value": "yes"}, {"measurement": "LE", "setting": "[2]; [6]", "value": 0.26, "unit": "kcal/mol per heavy atom"}]}
{"smiles": "Cc1cccc(C)c1-n1ncc(C(=O)O)c1C(F)(F)F", "note": "[Fragment 41]", "values": [{"measurement": "LE", "setting": "[2]; [6]", "value": 0.31, "unit": "kcal/mol per heavy atom"}]}
{"smiles": "O=C(O)c1cnn(-c2c(Cl)cccc2Cl)c1C(F)(F)F", "note": "[Fragment 42]", "values": [{"measurement": "SPR RU>RUf4 1.0 mM", "setting": "[1]; [5]", "value": "yes"}, {"measurement": "Kd", "setting": "[2]; [7]", "value": "60.2 ± 4.4", "unit": "µM"}, {"measurement": "LE", "setting": "[2]; [6]", "value": 0.29, "unit": "kcal/mol per heavy atom"}]}
{"smiles": "O=C(O)c1cnn(-c2ccc(Cl)c(Cl)c2)c1C(F)(F)F", "note": "[Fragment 43, 1-(3,4-Dichlorophenyl)-5-(trifluoromethyl)-1H-pyrazole-4-carboxylic Acid]", "values": [{"measurement": "SPR RU>RUf4 1.0 mM", "setting": "[1]; [5]", "value": "yes"}, {"measurement": "LE", "setting": "[2]; [6]", "value": 0.31, "unit": "kcal/mol per heavy atom"}]}
{"smiles": "Cc1cc(Cl)c(Cl)cc1-n1ncc(C(=O)O)c1C(F)(F)F", "note": "[Fragment 44]", "values": [{"measurement": "SPR RU>RUf4 1.0 mM", "setting": "[1]; [8]", "value": "yes"}, {"measurement": "LE", "setting": "[2]; [9]", "value": 0.35, "unit": "kcal/mol per heavy atom"}]}
{"smiles": "Cc1c(-n2ncc(C(=O)O)c2C(F)(F)F)ccc(Cl)c1Cl", "note": "[Fragment 45]", "values": [{"measurement": "SPR RU>RUf4 1.0 mM", "setting": "[1]; [8]", "value": "yes"}, {"measurement": "LE", "setting": "[2]; [9]", "value": 0.32, "unit": "kcal/mol per heavy atom"}]}
{"smiles": "Cc1ccccc1-n1c(C)cc(C(=O)O)c1C", "note": "[Fragment 46]", "values": [{"measurement": "SPR RU>RUf4 1.0 mM", "setting": "[1]; [8]", "value": "yes"}, {"measurement": "LE", "setting": "[2]; [9]", "value": 0.34, "unit": "kcal/mol per heavy atom"}]}
{"smiles": "Cc1cccc(C)c1-n1c(C)cc(C(=O)O)c1C", "note": "[Fragment 47]", "values": [{"measurement": "SPR RU>RUf4 1.0 mM", "setting": "[1]; [8]", "value": "no"}, {"measurement": "LE", "setting": "[2]; [9]", "value": 0.32, "unit": "kcal/mol per heavy atom"}]}
{"smiles": "Cc1cc(C(=O)O)c(C)n1-c1ccc(Cl)c(Cl)c1", "note": "[Fragment 48]", "values": [{"measurement": "SPR RU>RUf4 1.0 mM", "setting": "[1]; [8]", "value": "no"}, {"measurement": "LE", "setting": "[2]; [9]", "value": 0.33, "unit": "kcal/mol per heavy atom"}]}
{"smiles": "Cc1cc(C(=O)O)c(C)n1-c1cccc(Cl)c1", "note": "[Fragment 49]", "values": [{"measurement": "SPR RU>RUf4 1.0 mM", "setting": "[1]; [8]", "value": "yes"}]}
{"smiles": "Cc1cc(C(=O)O)c(C)n1-c1ccc(Cl)cc1", "note": "[Fragment 50]", "values": [{"measurement": "SPR RU>RUf4 1.0 mM", "setting": "[1]; [8]", "value": "no"}]}
{"smiles": "Cc1cc(Cl)c(Cl)cc1-n1c(C)cc(C(=O)O)c1C", "note": "[Fragment 51]", "values": [{"measurement": "LE", "setting": "[2]; [9]", "value": 0.33, "unit": "kcal/mol per heavy atom"}]}
{"smiles": "Cc1c(-n2c(C)cc(C(=O)O)c2C)ccc(Cl)c1Cl", "note": "[Fragment 52]", "values": [{"measurement": "LE", "setting": "[2]; [9]", "value": 0.33, "unit": "kcal/mol per heavy atom"}]}
{"smiles": "Cc1ccccc1-n1c(C)cc(C(=O)O)c1C(F)(F)F", "note": "[Fragment 53]", "values": [{"measurement": "SPR RU>RUf4 1.0 mM", "setting": "[1]; [8]", "value": "yes"}, {"measurement": "LE", "setting": "[2]; [9]", "value": 0.30, "unit": "kcal/mol per heavy atom"}]}
{"smiles": "Cc1cc(Cl)c(Cl)cc1-n1c(C)cc(C(=O)O)c1C(F)(F)F", "note": "[Fragment 54]", "values": [{"measurement": "LE", "setting": "[2]; [9]", "value": 0.32, "unit": "kcal/mol per heavy atom"}]}
{"smiles": "Cc1c(-n2c(C)cc(C(=O)O)c2C(F)(F)F)ccc(Cl)c1Cl", "note": "[Fragment 55]", "values": [{"measurement": "SPR RU>RUf4 1.0 mM", "setting": "[1]; [8]", "value": "yes"}, {"measurement": "LE", "setting": "[2]; [9]", "value": 0.31, "unit": "kcal/mol per heavy atom"}]}
{"smiles": "CS(=O)(=O)NC(=O)c1cnn(-c2ccccc2)c1C(F)(F)F", "note": "[Fragment 59]", "values": [{"measurement": "SPR RU>RUf4 1.0 mM", "setting": "[1]; [10]", "value": "no"}]}
{"smiles": "O=C(NS(=O)(=O)c1ccccc1)c1cnn(-c2ccccc2)c1C(F)(F)F", "note": "[Fragment 60]", "values": [{"measurement": "SPR RU>RUf4 1.0 mM", "setting": "[1]; [10]", "value": "yes"}, {"measurement": "Kd", "setting": "[2]; Kd (ITC)", "value": "320 ± 60", "unit": "µM"}, {"measurement": "Kd", "setting": "[2]; Kd(μM) ITC, Table 6, 50 μM Pa MurB, 3.0 mM fragment", "value": "324 ± 59", "unit": "µM"}, {"measurement": "LE", "setting": "[2]; [11]", "value": 0.18, "unit": "kcal/mol per heavy atom"}]}
{"smiles": "Cc1cccc(C)c1-n1ncc(C(=O)NS(=O)(=O)c2ccccc2)c1C(F)(F)F", "note": "[Fragment 62]", "values": [{"measurement": "SPR RU>RUf4 1.0 mM", "setting": "[1]; [10]", "value": "yes"}, {"measurement": "LE", "setting": "[2]; [11]", "value": 0.22, "unit": "kcal/mol per heavy atom"}]}
{"smiles": "Cc1cc(Cl)c(Cl)cc1-n1ncc(C(=O)NS(=O)(=O)c2ccccc2)c1C(F)(F)F", "note": "[Fragment 64]", "values": [{"measurement": "LE", "setting": "[2]; [11]", "value": 0.22, "unit": "kcal/mol per heavy atom"}]}
